Folding enthalpy and Tm data for 36 sequences are collected here from the array DNA melting data of Ke et al. (doi:10.1101/2024.01.08.574731).

Data set [1] can be described thus: folding enthalpy; higher = less favourable; fluorescence melt of hairpins on a sequencing array, two-state fit. The conditions noted are these: sodium 0.088 M. Summed up: (§1)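 With Cy3 and quencher oligos annealed, library hairpins on a sequenced MiSeq flow cell were imaged for Cy3 fluorescence in 50 mM Na-HEPES pH 8.0, 25 mM NaCl, in 2.5 °C steps up to 60 °C. Melting temperature and folding enthalpy were derived from bootstrapped two-state fits of signals normalised to pre-quench Cy3 and to control constructs. Four replicates were combined by inverse variance, with fitted temperatures raised by 9.35 °C to match UV melts.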

Data set [2] is described as follows: melting temperature; fluorescence melt of hairpins on a sequencing array, two-state fit, raised by 9.35 °C to match UV melts. The conditions noted are these: sodium 0.088 M. Summed up: as §1

Consider GAGGAAGGAAACTCCCTC ((((.((....)).)))), for which the folding enthalpy in data set [1] is -25 kcal/mol. For the same sequence, the Tm in data set [2] is 32.1 °C.

Turning to GAGGAAGGAAACTTCCTC (((((((....))))))), the folding enthalpy in data set [1] was -35.5 kcal/mol. The Tm in data set [2] worked out at 59 °C.

Regarding GAGGACGAAAGTCAACTC ((((((....)))..))), in data set [1], the folding enthalpy was -19.7 kcal/mol. Moreover, in data set [2], the Tm was found to be 38.2 °C.

GAGGACGCGAAAGCGCTC (((..(((....)))))): the folding enthalpy in data set [1] was -12.9 kcal/mol. Moreover, the Tm in data set [2] stood at 36.9 °C.

In the case of GAGGACGGAAACGTCCCC (.(((((....))))).), in data set [1], the folding enthalpy was -10.4 kcal/mol. Further, the Tm in data set [2] came to 42.3 °C.

In the case of GAGGAGGGAAACCCCCTC ((((.((....)).)))), in data set [1], the folding enthalpy is -26 kcal/mol. Moreover, the Tm in data set [2] stood at 46.5 °C.

Turning to GAGGAGGGAAACCTCCCC (.(((((....))))).), the folding enthalpy in data set [1] is -11.8 kcal/mol. For the same sequence, the Tm in data set [2] turned out to be 40.9 °C.

As for GAGGAGGGAAACCTTCTC (((.(((....))).))), in data set [1], the folding enthalpy is -27.3 kcal/mol. Besides, the Tm in data set [2] worked out at 42.7 °C.

Turning to GAGGATCCGAAAGGACTC (((..(((....)))))), the folding enthalpy in data set [1] is -13.3 kcal/mol. Further, the Tm in data set [2] amounted to 30.6 °C.

Consider GAGGATGGAAACGTCTTC ((.((.(....).)).)), for which the folding enthalpy in data set [1] is -13.1 kcal/mol. The Tm in data set [2] is 32.9 °C.

For the sequence GAGGCAGGAAACTGTCTC (((.(((....))).))), the folding enthalpy in data set [1] is -34.1 kcal/mol. Further, the Tm in data set [2] came out at 50.2 °C.

Regarding GAGGCCACGAAAGTGCTC (((..(((....)))))), the folding enthalpy in data set [1] is -10.9 kcal/mol. Further, the Tm in data set [2] came to 32 °C.

Take GAGGCCGAAAGGCCCTC ((((((....))).))): the folding enthalpy in data set [1] was -9.16 kcal/mol. Moreover, in data set [2], the Tm came out at 58 °C.

Turning to GAGGCCGAAAGGCTCTC ((((((....))).))), the folding enthalpy in data set [1] was -17.9 kcal/mol. Besides, in data set [2], the Tm was found to be 54.7 °C.

On to GAGGCCGAAAGGCTTCTC ((((((....)))..))), for which the folding enthalpy in data set [1] is -19.1 kcal/mol. For the same sequence, in data set [2], the Tm is 54.9 °C.

For the sequence GAGGCCGGAAACAGCCCC (.(((.(....).))).), the folding enthalpy in data set [1] was -10.6 kcal/mol. Moreover, the Tm in data set [2] came out at 27.2 °C.

Regarding GAGGCCGGAAACAGCCTC (((((.(....).))))), the folding enthalpy in data set [1] is -27.5 kcal/mol. The Tm in data set [2] was 50.2 °C.

GAGGCCGGAAACGACCCC (.((.((....)).)).): in data set [1], the folding enthalpy was -19.7 kcal/mol. In addition, the Tm in data set [2] was determined as 30.6 °C.

On to GAGGCCGGAAACGGCTTC ((.((((....)))).)), for which, in data set [1], the folding enthalpy is -16.9 kcal/mol. Moreover, the Tm in data set [2] was 55.9 °C.

Take GAGGCGACGAAAGTCCTC (((..(((....)))))): the folding enthalpy in data set [1] was -12.6 kcal/mol. For the same sequence, in data set [2], the Tm is 38.1 °C.

GAGGCGCCGAAAGGCCTC (((..(((....)))))): in data set [1], the folding enthalpy was -13.3 kcal/mol. Also, the Tm in data set [2] came to 44.3 °C.

With GAGGCTGGAAACAGCTTC ((.((((....)))).)), the folding enthalpy in data set [1] is -19.8 kcal/mol. Besides, in data set [2], the Tm came out at 49 °C.

On to GAGGCTGGAAACGGCCTC (((((.(....).))))), for which the folding enthalpy in data set [1] is -46.4 kcal/mol. Moreover, the Tm in data set [2] amounted to 59.6 °C.

With GAGGCTGGAAACGGTCTC (((.(.(....).).))), the folding enthalpy in data set [1] is -28.5 kcal/mol. For the same sequence, the Tm in data set [2] was found to be 39.6 °C.

With GAGGGAACGAAAGTTCTC (((..(((....)))))), in data set [1], the folding enthalpy was -13.7 kcal/mol. The Tm in data set [2] is 37.7 °C.

Regarding GAGGGACGAAAGTCCTC (((.(((....)))))), in data set [1], the folding enthalpy was -11.8 kcal/mol. In addition, in data set [2], the Tm was 48.9 °C.

For GAGGGACGAAAGTCTCTC (((.(((....))).))), the folding enthalpy in data set [1] is -32.4 kcal/mol. In data set [2], the Tm turned out to be 55.4 °C.

For GAGGGAGGAAACTCCTTC ((.((((....)))).)), the folding enthalpy in data set [1] was -19.7 kcal/mol. Besides, in data set [2], the Tm turned out to be 38.3 °C.

Consider GAGGGAGGAAACTCTCTC (((.(((....))).))), for which the folding enthalpy in data set [1] is -24.6 kcal/mol. In addition, in data set [2], the Tm is 44.2 °C.

On to GAGGGAGGAAACTTCCTC ((((.((....)).)))), for which the folding enthalpy in data set [1] is -25.6 kcal/mol. Besides, the Tm in data set [2] was found to be 45.6 °C.

Take GAGGGCCCGAAAGGGCTC (((..(((....)))))): the folding enthalpy in data set [1] was -8.22 kcal/mol. The Tm in data set [2] came to 43.9 °C.

With GAGGGCGAAAGCCACTC ((((((....))).))), in data set [1], the folding enthalpy was -13.7 kcal/mol. The Tm in data set [2] amounted to 53.4 °C.

Consider GAGGGCGAAAGCCCCTC ((((((....))).))), for which the folding enthalpy in data set [1] is -9.57 kcal/mol. Further, the Tm in data set [2] was found to be 57.1 °C.

On to GAGGGCGAAAGCCGTCTC ((((((....)))..))), for which, in data set [1], the folding enthalpy was -20.4 kcal/mol. For the same sequence, the Tm in data set [2] was determined as 59 °C.

As to GAGGGCGAAAGCCTGCTC ((((((....)))..))), the folding enthalpy in data set [1] is -12.4 kcal/mol. In addition, the Tm in data set [2] amounted to 42.5 °C.

GAGGGCGGAAACGTCCTC ((((.((....)).)))): the folding enthalpy in data set [1] was -47 kcal/mol. In addition, in data set [2], the Tm was 59.1 °C.
